According to ChEMBL document CHEMBL1130167, “NMR-based discovery of lead inhibitors that block DNA binding of the human papillomavirus E2 protein” (J Med Chem, 1997):

Tested on: Nucleic Acid
Assay: Compound was tested for inhibition activity against HPV-E2 DNA-binding domain (DBD) (human papillomavirus E2) binding to DNA
Type: nucleic-acid assay
Procedure, shortened: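 Filter-binding assay: binding reactions at room temperature for 10 min in binding buffer (20 mM Tris-HCl pH 7.5, 100 mM NaCl, 5 mM DTT, 1 mM EDTA, BSA) with 4 nM DNA and 400 nM E2 DBD. Compounds were added from DMSO stocks at various concentrations. Mixtures were filtered through nitrocellulose, washed with buffer lacking BSA and counted by scintillation. IC50 was read from concentration versus percent inhibition plots.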

| Structure (SMILES) | IC50 |
| --- | --- |
| O=C(O)/C=C/C=C/c1ccc(Oc2ccccc2)cc1 | 75 µM |
| O=C(O)/C=C/C=C/c1cccc(Oc2cc(Cl)cc(Cl)c2)c1 | 10 µM |
| O=C(O)c1ccc(-c2ccccc2)cc1 | > 1000 µM |
| O=C(O)c1ccc(-c2cc(Cl)cc(Cl)c2)cc1 | 150 µM |
| O=C(O)CCCc1ccc(Oc2ccccc2)cc1 | > 1000 µM |

Target: Regulatory protein E2 (Human papillomavirus type 31)
Assay: Dissociation constant after binding to human papillomavirus E2 DNA-binding domain (DBD) by observing the changes in [15N]-HSQC spectra.

| Structure (SMILES) | Kd |
| --- | --- |
| O=C(O)c1ccc(-c2ccc(Oc3ccccc3)cc2)cc1 | 2100 µM |
| O=C(O)c1ccc(-c2ccc(C(F)(F)F)cc2)cc1 | 1500 µM |
| O=C(O)/C=C/C=C/c1ccc(Oc2ccccc2)cc1 | 350 µM |
| CN(C)c1ccc(-c2ccc(C(=O)O)cc2)cc1 | 6800 µM |
| Cc1ccccc1-c1ccc(C(=O)O)cc1 | 2700 µM |
| O=C(O)CCCCc1ccc(Oc2ccccc2)cc1 | 850 µM |
| CC(C)(C)c1ccc(-c2ccc(C(=O)O)cc2)cc1 | > 10000 µM |
| O=C(O)c1ccc(-c2ccc(Cl)cc2Cl)cc1 | 3500 µM |
| O=C(O)c1ccc(-c2cc(Cl)cc(Cl)c2)cc1 | 60 µM |
| O=C(O)c1ccc(-c2cccc(Cl)c2)cc1 | 1200 µM |
| COc1ccc(-c2ccc(C(=O)O)cc2)cc1 | 8800 µM |
| O=C(O)c1ccc(-c2ccc(Cl)c(Cl)c2)cc1 | 6600 µM |
| O=C(O)c1ccc(-c2cccc(C(F)(F)F)c2)cc1 | 320 µM |
| O=C(O)c1ccc(-c2cccc(F)c2)cc1 | 1600 µM |
| O=C(O)c1ccc(-c2cc(C(F)(F)F)cc(C(F)(F)F)c2)cc1 | > 10000 µM |
| O=C(O)c1ccc(-c2ccc(O)cc2)cc1 | > 10000 µM |
| O=C(O)c1ccc(-c2cccc([N+](=O)[O-])c2)cc1 | 8900 µM |
| Nc1cccc(-c2ccc(C(=O)O)cc2)c1 | > 10000 µM |
| O=C(O)CCc1ccc(Oc2ccccc2)cc1 | 2300 µM |
| O=C(O)CCCc1ccc(Oc2ccccc2)cc1 | 1900 µM |
| O=C(O)Cc1cccc(Oc2ccccc2)c1 | > 10000 µM |
| O=C(O)c1ccc(-c2ccc([N+](=O)[O-])c(Cl)c2)cc1 | > 10000 µM |
| COc1ccccc1-c1ccc(C(=O)O)cc1 | 1700 µM |
| Cc1cccc(-c2ccc(C(=O)O)cc2)c1 | 1900 µM |
